Tests used:
Assay type in all cases: functional
Mus musculus [1] = test: Percent increase in median life span of BDF1 mice with P-388 leukemia at dose 6.25 mg/kg administered intraperitoneally; conditions: BDF1, P388, ip, route intraperitoneal
Mus musculus [2] = species on record: Mus musculus; test: Anticancer activity measured as the number of survivors of the total treated mice with P-388 leukemia at 30 days.
Method in brief: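 BDF1 or CDF1 mice given 10^6 ascitic P-388 leukemia cells ip, then treated ip on days 1, 5 and 9. Cures are survivors over total treated at 30 days.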

Mus musculus [3] = test: Percent increase in median life span of BDF1 mice with B-16 melanoma administered intraperitoneally
Method in brief: (§1)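 BDF1 mice were implanted ip with a homogenate from 0.05 g of B-16 melanoma. Ip dosing ran on days 1-9, starting 24 h after implant, in dose-response studies following NCI protocols. The read-out was percent increase in life span (ILS). T/C ≥125% was taken as significant.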

Mus musculus [4] = test: Percent increase in median life span of BDF1 mice with P-388 leukemia at dose 200 mg/kg administered intraperitoneally; conditions: BDF1, P388, ip, route intraperitoneal
Mus musculus [5] = test: Percent increase in median life span of BDF1 mice with P-388 leukemia administered intraperitoneally
Mus musculus [6] = test: Percent increase in median life span of BDF1 mice with B-16 melanoma at dose 12 mg/kg administered intraperitoneally; conditions: BDF1, B16, ip, route intraperitoneal; method in brief: as §1
Mus musculus [7] = species on record: Mus musculus; test: Number of survivors of the total treated mice with B-16 melanoma, at 60 days.
Method in brief: (§2)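 BDF1 mice were implanted ip with a homogenate from 0.05 g of B-16 melanoma and dosed ip on days 1-9. Cures are survivors over total at 60 days.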

Mus musculus [8] = test: Percent increase in median life span of BDF1 mice with P-388 leukemia at dose 25 mg/kg administered intraperitoneally; conditions: BDF1, P388, ip, route intraperitoneal
Mus musculus [9] = test: Percent increase in median life span of BDF1 mice with P-388 leukemia at dose 50 mg/kg administered intraperitoneally; conditions: BDF1, P388, ip, route intraperitoneal
Mus musculus [10] = species on record: Mus musculus; test: Cures is the number of survivors of the total treated mice (10) with B-16 melanoma, at 60 days.; method in brief: as §2
Mus musculus [11] = test: Percent increase in median life span of BDF1 mice with P-388 leukemia at dose 12.5 mg/kg administered intraperitoneally; conditions: BDF1, P388, ip, route intraperitoneal
Mus musculus [12] = test: Percent increase in median life span of BDF1 mice with B-16 melanoma at dose 50 mg/kg administered intraperitoneally; conditions: BDF1, B16, ip, route intraperitoneal; method in brief: as §1
Mus musculus [13] = test: Percent increase in median life span of BDF1 mice with B-16 melanoma at dose 12.5 mg/kg administered intraperitoneally; conditions: BDF1, B16, ip, route intraperitoneal; method in brief: as §1
Mus musculus [14] = test: Percent increase in median life span of BDF1 mice with B-16 melanoma at dose 25 mg/kg administered intraperitoneally; conditions: BDF1, B16, ip, route intraperitoneal; method in brief: as §1

SMILES | Cures (Mus musculus [2]) | ILS at 200 mg/kg (Mus musculus [4]) [%] | also measured
CCN(CC)CC/N=C(\S)N/N=C/c1c2ccccc2c(/C=N/N/C(S)=N/CCN(CC)CC)c2ccccc12.Cl.Cl | 0 |  | ILS at 6.25 mg/kg (Mus musculus [1]): 95%
CN(C)CCCCCCC/N=C(\S)N/N=C/c1c2ccccc2c(/C=N/N/C(S)=N/CCCCCCCN(C)C)c2ccccc12.Cl | 0 |  | ILS at 6.25 mg/kg (Mus musculus [1]): 39%; ILS (Mus musculus [3]): 0%
C(=N\Nc1nc2ccccc2s1)/c1c2ccccc2c(/C=N/Nc2nc3ccccc3s2)c2ccccc12 | 0 | 0 | 
COCC/N=C(\S)N/N=C/c1c2ccccc2c(/C=N/N/C(S)=N/CCOC)c2ccccc12 |  |  | ILS (Mus musculus [5]): 0%
CN1CCN(C)C1=N/N=C/c1c2ccccc2c(/C=N/N=C2N(C)CCN2C)c2ccccc12 | 0 | 0 | 
C(=N\Nc1ccccn1)/c1c2ccccc2c(/C=N/Nc2ccccn2)c2ccccc12 | 0 | 0 | 
N=C(NCc1ccccc1)N/N=C/c1c2ccccc2c(/C=N/NC(=N)NCc2ccccc2)c2ccccc12 | 0 |  | ILS at 12 mg/kg (Mus musculus [6]): 47%; Cures (Mus musculus [7]): 0; ILS at 25 mg/kg (Mus musculus [8]): 68%
NC(=O)N/N=C/c1c2ccccc2c(/C=N/NC(N)=O)c2ccccc12 | 0 | 0 | 
N=C(N/N=C/c1c2ccccc2c(/C=N/NC(=N)NC2CCCCC2)c2ccccc12)NC1CCCCC1 | 0 |  | ILS at 50 mg/kg (Mus musculus [9]): 73%; ILS at 12 mg/kg (Mus musculus [6]): 80%; Cures (Mus musculus [7]): 0
O=C(N/N=C/c1c2ccccc2c(/C=N/NC(=O)c2cccnc2)c2ccccc12)c1cccnc1 | 0 | 0 | 
C(=N\NC1=NCCCCN1)/c1c2ccccc2c(/C=N/NC2=NCCCCN2)c2ccccc12 | 0 |  | Cures (Mus musculus [10]): 1; ILS at 12 mg/kg (Mus musculus [6]): 173%; ILS at 12.5 mg/kg (Mus musculus [11]): 90%
CSC(=N)N/N=C/c1c2ccccc2c(/C=N/N=C(/N)SC)c2ccccc12 | 0 | 0 | 
CN(C)c1ccc(N/C(S)=N/N=C/c2c3ccccc3c(/C=N/N=C(/S)Nc3ccc(N(C)C)cc3)c3ccccc23)cc1 |  |  | ILS (Mus musculus [5]): 0%
CCCO.Clc1cccc2c1C(/C=N/NC1=NCCN1)c1cccc(Cl)c1C2/C=N/NC1=NCCN1 (stereo not drawn) |  | 0 | ILS at 50 mg/kg (Mus musculus [12]): 0%
Cc1ccc2c(/C=N/NC3=NCCN3)c3ccccc3c(/C=N/NC3=NCCN3)c2c1Cl.Cl.Cl | 0 |  | Cures (Mus musculus [10]): 4; ILS at 12.5 mg/kg (Mus musculus [11]): 130%; ILS at 12.5 mg/kg (Mus musculus [13]): 220%
Cl.Cl.Clc1cccc2c1C(/C=N/NC1=NCCN1)c1ccccc1C2/C=N/NC1=NCCN1 (stereo not drawn) |  |  | ILS at 50 mg/kg (Mus musculus [9]): 100%; Cures (Mus musculus [10]): 3; ILS at 50 mg/kg (Mus musculus [12]): 153%
Cl.Cl.Clc1ccc2c(c1)C(/C=N/NC1=NCCN1)c1ccccc1C2/C=N/NC1=NCCN1 (stereo not drawn) |  |  | ILS at 50 mg/kg (Mus musculus [9]): 100%; Cures (Mus musculus [10]): 5; ILS at 12.5 mg/kg (Mus musculus [13]): 230%
CN(C)CC/N=C/c1c2ccccc2c(/C=N/CCN(C)C)c2ccccc12 | 0 | 0 | 
N/N=C(\S)N/N=C/c1c2ccccc2c(/C=N/N/C(S)=N/N)c2ccccc12 | 0 | 0 | 
CN(C)/N=C/c1c2ccccc2c(/C=N/N(C)C)c2ccccc12 | 0 | 0 | 
Cc1ccc(S(=O)(=O)N/N=C/c2c3ccccc3c(/C=N/NS(=O)(=O)c3ccc(C)cc3)c3ccccc23)cc1 | 0 | 0 | 
CN/N=C/c1c2ccccc2c(/C=N/NC)c2ccccc12 | 0 | 0 | 
C(=N\NC1=NCc2ccccc2CN1)/c1c2ccccc2c(/C=N/NC2=NCc3ccccc3CN2)c2ccccc12 | 0 | 30 | 
CC(C)/N=C(/N/N=C/c1c2ccccc2c(/C=N/N=C(NC(C)C)NC(C)C)c2ccccc12)NC(C)C | 0 |  | ILS at 50 mg/kg (Mus musculus [9]): 50%; Cures (Mus musculus [7]): 0; ILS (Mus musculus [3]): 0%
N=C(N/N=C/c1c2ccccc2c(/C=N/NC(=N)NC2CCc3ccccc32)c2ccccc12)NC1CCc2ccccc21 (stereo not drawn) | 0 | 80 | ILS at 25 mg/kg (Mus musculus [14]): 62%; Cures (Mus musculus [7]): 0

Source: ChEMBL document CHEMBL1122207, “Antitumor agents. 2. Bisguanylhydrazones of anthracene-9,10-dicarboxaldehydes” (1982)
